Results: ChEMBL document CHEMBL1255471, “Effects of inoculum, pH, and cations on the in vitro activity of fidaxomicin (OPT-80, PAR-101) against Clostridium difficile” (2010)
In brackets after ≈: the same amount, converted by molar mass.

Columns and labels:
Format in all cases: functional
Clostridioides difficile [1] = experiment: Antibacterial activity against Clostridium difficile ATCC 700057 in presence of 33 mg/L of calcium ion by CLSI agar dilution method
Clostridioides difficile [2] = experiment: Antibacterial activity against Clostridium difficile ATCC 9689 by CLSI agar dilution method using 10^5 to 10^8 CFU/ml inoculum
Summary of the method: (§1)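 CLSI agar dilution in a glove box (10% H2, 5% CO2, 85% N2). A ~10^8 CFU/ml suspension was serially diluted 10-fold to 10^5–10^8 CFU/ml and 2 μl was spotted (10^2–10^5 CFU/spot). Runs were done at least in duplicate; the mode was reported, or the higher value when replicates split evenly.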

Clostridioides difficile [3] = experiment: Ratio of MIC for Clostridium difficile ATCC 9689 at pH 6.2 to MIC for Clostridium difficile ATCC 9689 at pH 7.9 by CLSI agar dilution method
Summary of the method: (§2)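 Agar dilution MICs were measured over anaerobic pH 6.2–8.0. Media were buffered with 100 mM NaH2PO4 (pH 7) or TAPS (pH 8) and set in ambient air above the target pH. After 3 h equilibration in the chamber (5% CO2), anaerobic pH was checked with a flat-bottomed probe. The pH 8.0 run was repeated, and ratios were taken between MICs at the two pH values.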

Clostridioides difficile [4] = experiment: Ratio of MIC for Clostridium difficile ATCC 9689 at pH 7 to MIC for Clostridium difficile ATCC 9689 at pH 7.9 by CLSI agar dilution method; summary of the method: as §2
Clostridioides difficile [5] = experiment: Antibacterial activity against Clostridium difficile ATCC 700057 in presence of 21 mg/L of magnesium ion by CLSI agar dilution method
Clostridioides difficile [6] = experiment: Antibacterial activity against Clostridium difficile ATCC 9689 in presence of 30 mg/L of magnesium ion by CLSI agar dilution method
Clostridioides difficile [7] = experiment: Antibacterial activity against Clostridium difficile ATCC 9689 in presence of 21 mg/L of magnesium ion by CLSI agar dilution method
Clostridioides difficile [8] = experiment: Ratio of MIC for Clostridium difficile ATCC 700057 at pH 7 to MIC for Clostridium difficile ATCC 700057 at pH 7.9 by CLSI agar dilution method; summary of the method: as §2
Clostridioides difficile [9] = experiment: Antibacterial activity against Clostridium difficile ATCC 700057 in presence of 45 mg/L of calcium ion by CLSI agar dilution method
Clostridioides difficile [10] = experiment: Ratio of MIC for Clostridium difficile ATCC 700057 at pH 6 to MIC for Clostridium difficile ATCC 700057 at pH 8.1 by broth microdilution method
Summary of the method: (§3)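 Broth microdilution in brucella broth buffered at 10 or 100 mM with NaH2PO4·H2O (pH 7.0), MOPS (pH 8.0) or TAPS (pH 9.0), pH set in ambient air. Final anaerobic pH ranges were 6–7.6 (10 mM) and 6–8.1 (100 mM). Plates were equilibrated anaerobically for at least 3 h before inoculation. Data were pooled from three experiments, and ratios were taken between MICs at the two pH values.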

Clostridioides difficile [11] = experiment: Ratio of MIC for Clostridium difficile ATCC 9689 at pH 6 to MIC for Clostridium difficile ATCC 9689 at pH 8.1 by broth microdilution method; summary of the method: as §3
Clostridioides difficile [12] = experiment: Ratio of MIC for Clostridium difficile ATCC 700057 at pH 6 to MIC for Clostridium difficile ATCC 700057 at pH 7.5 by broth microdilution method; summary of the method: as §3
Clostridioides difficile [13] = experiment: Antibacterial activity against Clostridium difficile ATCC 700057 by CLSI agar dilution method using 10^5 to 10^8 CFU/ml inoculum; summary of the method: as §1
Clostridioides difficile [14] = experiment: Antibacterial activity against Clostridium difficile ATCC 700057 in presence of 75 mg/L of calcium ion by CLSI agar dilution method
Clostridioides difficile [15] = experiment: Antibacterial activity against Clostridium difficile ATCC 700057 in presence of 30 mg/L of magnesium ion by CLSI agar dilution method
Clostridioides difficile [16] = experiment: Ratio of MIC for Clostridium difficile ATCC 700057 at pH 6.2 to MIC for Clostridium difficile ATCC 700057 at pH 7.9 by CLSI agar dilution method; summary of the method: as §2
Clostridioides difficile [17] = experiment: Antibacterial activity against Clostridium difficile ATCC 700057 in presence of 57 mg/L of magnesium ion by CLSI agar dilution method
Clostridioides difficile [18] = experiment: Antibacterial activity against Clostridium difficile ATCC 9689 in presence of 57 mg/L of magnesium ion by CLSI agar dilution method
Clostridioides difficile [19] = experiment: Antibacterial activity against Clostridium difficile ATCC 9689 in presence of 45 mg/L of calcium ion by CLSI agar dilution method
Clostridioides difficile [20] = experiment: Antibacterial activity against Clostridium difficile ATCC 9689 in presence of 33 mg/L of calcium ion by CLSI agar dilution method
Clostridioides difficile [21] = experiment: Antibacterial activity against Clostridium difficile ATCC 9689 in presence of 75 mg/L of calcium ion by CLSI agar dilution method
Clostridioides difficile [22] = experiment: Ratio of MIC for Clostridium difficile ATCC 9689 at pH 6 to MIC for Clostridium difficile ATCC 9689 at pH 7.5 by broth microdilution method; summary of the method: as §3

What does the source list for `CCc1c(Cl)c(O)c(Cl)c(O)c1C(=O)O[C@H]1[C@H](O)[C@H](OC)[C@H](OC/C2=C\C=C\C[C@H](O)/C(C)=C/[C@H](CC)[C@@H](O[C@@H]3OC(C)(C)[C@@H](OC(=O)C(C)C)[C@H](O)[C@@H]3O)/C(C)=C/C(C)=C/C[C@@H]([C@@H](C)O)OC2=O)O[C@@H]1C` [FIDAXOMICIN]?
MIC (Clostridioides difficile [1]): 0.125 µg/mL; MIC (Clostridioides difficile [2]): 0.063 µg/mL (≈ 0.0595 µM); Ratio (Clostridioides difficile [3]): 8; Ratio (Clostridioides difficile [4]): 8; MIC (Clostridioides difficile [5]): 0.125 µg/mL; MIC (Clostridioides difficile [6]): 0.063 µg/mL; MIC (Clostridioides difficile [7]): 0.063 µg/mL; Ratio (Clostridioides difficile [8]): 8; MIC (Clostridioides difficile [9]): 0.125 µg/mL; Ratio (Clostridioides difficile [10]): 16; Ratio (Clostridioides difficile [11]): 16; Ratio (Clostridioides difficile [12]): 8; MIC (Clostridioides difficile [13]): 0.125 µg/mL (≈ 0.118 µM); MIC (Clostridioides difficile [14]): 0.125 µg/mL; MIC (Clostridioides difficile [15]): 0.125 µg/mL; Ratio (Clostridioides difficile [16]): 8; MIC (Clostridioides difficile [17]): 0.125 µg/mL; MIC (Clostridioides difficile [18]): 0.063 µg/mL; MIC (Clostridioides difficile [19]): 0.063 µg/mL; MIC (Clostridioides difficile [20]): 0.063 µg/mL; MIC (Clostridioides difficile [21]): 0.063 µg/mL; Ratio (Clostridioides difficile [22]): 8

`CN[C@H](CC(C)C)C(=O)N[C@H]1C(=O)N[C@@H](CC(N)=O)C(=O)N[C@H]2C(=O)N[C@H]3C(=O)N[C@H](C(=O)N[C@H](C(=O)O)c4cc(O)cc(O)c4-c4cc3ccc4O)[C@H](O)c3ccc(c(Cl)c3)Oc3cc2cc(c3O[C@@H]2O[C@H](CO)[C@@H](O)[C@H](O)[C@H]2O[C@H]2C[C@](C)(N)[C@H](O)[C@H](C)O2)Oc2ccc(cc2Cl)[C@H]1O` [VANCOMYCIN] was tested. Which MIC (Clostridioides difficile [1]) did it give?
Its MIC is 1 µg/mL.

What about the MIC (Clostridioides difficile [5]) of the same compound?
Its MIC is 1 µg/mL.

And the MIC (Clostridioides difficile [7])?
The MIC was 1 µg/mL.

What about the Ratio (Clostridioides difficile [10]) of the same compound?
Its Ratio is 16.

What about the Ratio (Clostridioides difficile [11]) of the same compound?
The Ratio was 16.

What about the Ratio (Clostridioides difficile [12]) of the same compound?
The Ratio was 8.

What about the MIC (Clostridioides difficile [20]) of the same compound?
Its MIC is 1 µg/mL.

What about the Ratio (Clostridioides difficile [22]) of the same compound?
The Ratio was 8.
